# Data from ChEMBL document CHEMBL2062469, “1-(2-Mercaptobenzenesulfonyl)-3-hydroxyguanidines--novel potent antiproliferatives, synthesis and in vitro biological activity” (2012).
# What was measured:
# Type in all cases: functional
# M14 = experiment: Cytostatic activity against human M14 cells
# Method in brief: (§1)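 NCI-60 human tumor cell line screen run by the US National Cancer Institute under the NIH Developmental Therapeutics Program protocol. A single-dose prescreen at 10 µM came first. Selected compounds then went into the 5-dose assay. Cytostatic activity is reported as GI50 (µM).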
# ACHN = experiment: Cytostatic activity against human ACHN cells; method in brief: as §1
# SNB-19 = experiment: Cytostatic activity against human SNB19 cells; method in brief: as §1
# NCI-H226 = experiment: Cytostatic activity against human NCI-H226 cells; method in brief: as §1
# HCT-116 = experiment: Cytostatic activity against human HCT116 cells; method in brief: as §1
# MDA-MB-231 = experiment: Cytostatic activity against human MDA-MB-231/ATCC cells; method in brief: as §1
# CAKI-1 = experiment: Cytostatic activity against human Caki1 cells; method in brief: as §1
# NCI-H23 = experiment: Cytostatic activity against human NCI-H23 cells; method in brief: as §1
# [1] = Cytostatic activity against human […] cells; method in brief: as §1
# SNB-75 = experiment: Cytostatic activity against human SNB75 cells
# Method in brief: (§2)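 Human tumour cell lines from the NCI-60 panel, tested at the US National Cancer Institute under the NIH Developmental Therapeutics Program protocol. A single-dose prescreen at 10 µM came first. Selected compounds then went to a 5-dose assay, which gave GI50 and TGI values in µM.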
# SK-OV-3 = experiment: Cytostatic activity against human SKOV3 cells; method in brief: as §1
# HCC 2998 = experiment: Cytostatic activity against human HCC2998 cells; method in brief: as §1
# NCI-H460 = experiment: Cytostatic activity against human NCI-H460 cells; method in brief: as §1
# NCI-H322M = experiment: Cytostatic activity against human NCI-H322M cells; method in brief: as §1
# SR = experiment: Cytostatic activity against human SR cells; method in brief: as §2
# DU-145 = experiment: Cytostatic activity against human DU145 cells; method in brief: as §1
# RXF 393 = experiment: Cytostatic activity against human RXF393 cells; method in brief: as §1
# COLO 205 = experiment: Cytostatic activity against human COLO205 cells; method in brief: as §1
# OVCAR-5 = experiment: Cytostatic activity against human OVCAR5 cells; method in brief: as §1
# OVCAR-4 = experiment: Cytostatic activity against human OVCAR4 cells; method in brief: as §1
# NCI/ADR-RES = experiment: Cytostatic activity against human NCI-ADR-RES cells; method in brief: as §1
# Malme-3M = experiment: Cytostatic activity against human MALME-3M cells; method in brief: as §1
# CCRF-CEM = experiment: Cytostatic activity against human CCRF-CEM cells; method in brief: as §1
# HCT-15 = experiment: Cytostatic activity against human HCT15 cells; method in brief: as §1
# BT-549 = experiment: Cytostatic activity against human BT549 cells; method in brief: as §1
# UO-31 = experiment: Cytostatic activity against human UO31 cells; method in brief: as §2
# OVCAR-8 = experiment: Cytostatic activity against human OVCAR8 cells; method in brief: as §1
# UACC-257 = experiment: Cytostatic activity against human UACC257 cells; method in brief: as §2
# T47D = experiment: Cytostatic activity against human T47D cells; method in brief: as §2
compound,measurement,setting,value
N=C(NO)NS(=O)(=O)c1cc(-c2nc(-c3ccccc3)no2)c(Cl)cc1SCc1ccccc1,TGI,M14,4.39 µM
same,GI50,ACHN,2.02 µM
same,TGI,ACHN,3.9 µM
same,GI50,SNB-19,3.56 µM
same,TGI,SNB-19,18.7 µM
same,GI50,NCI-H226,2.23 µM
same,TGI,NCI-H226,4.8 µM
same,GI50,HCT-116,1.67 µM
same,TGI,HCT-116,3.32 µM
same,GI50,MDA-MB-231,2.03 µM
same,TGI,MDA-MB-231,5.24 µM
same,GI50,CAKI-1,1.67 µM
same,TGI,CAKI-1,3.65 µM
same,GI50,NCI-H23,1.86 µM
same,TGI,NCI-H23,4.36 µM
same,GI50,[1],2.34 µM
same,TGI,[1],9.03 µM
same,GI50,SNB-75,1.22 µM
same,TGI,SNB-75,3.94 µM
same,GI50,SK-OV-3,2.2 µM
same,TGI,SK-OV-3,4.55 µM
same,GI50,HCC 2998,2.01 µM
same,TGI,HCC 2998,4.03 µM
same,GI50,NCI-H460,1.94 µM
same,TGI,NCI-H460,3.95 µM
same,GI50,NCI-H322M,3.48 µM
same,TGI,NCI-H322M,16.2 µM
same,GI50,SR,1.43 µM
same,TGI,SR,5.88 µM
same,GI50,DU-145,1.71 µM
same,TGI,DU-145,3.17 µM
same,GI50,RXF 393,1.52 µM
same,TGI,RXF 393,2.97 µM
same,GI50,COLO 205,1.86 µM
same,TGI,COLO 205,3.39 µM
same,GI50,OVCAR-5,2.07 µM
same,TGI,OVCAR-5,5.31 µM
same,GI50,OVCAR-4,1.6 µM
same,TGI,OVCAR-4,4.06 µM
same,GI50,NCI/ADR-RES,2.06 µM
same,TGI,NCI/ADR-RES,5.05 µM
same,GI50,Malme-3M,1.8 µM
same,TGI,Malme-3M,7.42 µM
same,GI50,CCRF-CEM,1.91 µM
same,TGI,CCRF-CEM,5.3 µM
same,GI50,HCT-15,1.79 µM
same,TGI,HCT-15,3.83 µM
same,GI50,BT-549,2.45 µM
same,TGI,BT-549,5.23 µM
same,GI50,UO-31,1.4 µM
same,TGI,UO-31,7.64 µM
same,GI50,OVCAR-8,1.72 µM
same,TGI,OVCAR-8,3.82 µM
same,GI50,UACC-257,1.68 µM
same,TGI,UACC-257,3.53 µM
same,GI50,T47D,1.7 µM
same,TGI,T47D,3.48 µM
